In ChEMBL document CHEMBL4118094, “Structure-Guided Design and Initial Studies of a Bifunctional MEK/PI3K Inhibitor (ST-168)” (ACS Med Chem Lett, 2017):
Active and inactive are the calls of the source. The calls are words filed in the database; no cut-off is given here.

Experiments:
[1] = target: PI3-kinase p110-alpha/p85-alpha (Homo sapiens, UniProt P42336); experiment: Inhibition of recombinant human full length His-tagged PI3K p110alpha/p85alpha expressed in baculovirus expression system coexpressing PIK3R1 by TR-FRET assay
PI3-kinase p110-alpha/p85-alpha, sequence (P27986 whole entry, canonical isoform): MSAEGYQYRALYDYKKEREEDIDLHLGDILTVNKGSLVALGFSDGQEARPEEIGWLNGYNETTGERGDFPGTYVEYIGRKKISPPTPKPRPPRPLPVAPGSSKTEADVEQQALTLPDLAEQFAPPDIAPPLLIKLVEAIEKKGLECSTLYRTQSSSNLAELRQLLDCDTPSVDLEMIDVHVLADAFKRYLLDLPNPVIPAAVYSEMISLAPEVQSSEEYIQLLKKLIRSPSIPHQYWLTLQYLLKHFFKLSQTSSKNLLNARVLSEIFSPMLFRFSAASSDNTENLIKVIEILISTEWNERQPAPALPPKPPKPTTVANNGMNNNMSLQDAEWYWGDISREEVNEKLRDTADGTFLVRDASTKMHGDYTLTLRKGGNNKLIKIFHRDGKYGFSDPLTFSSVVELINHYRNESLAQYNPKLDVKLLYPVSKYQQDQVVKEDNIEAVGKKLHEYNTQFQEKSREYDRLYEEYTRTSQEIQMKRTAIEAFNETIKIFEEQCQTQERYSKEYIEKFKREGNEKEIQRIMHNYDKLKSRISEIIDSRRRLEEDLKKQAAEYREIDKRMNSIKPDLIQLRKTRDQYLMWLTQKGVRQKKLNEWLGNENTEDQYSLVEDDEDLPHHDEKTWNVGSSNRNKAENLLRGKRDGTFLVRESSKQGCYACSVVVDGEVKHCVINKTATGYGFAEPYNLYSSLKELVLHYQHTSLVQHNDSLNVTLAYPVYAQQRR
PI3-kinase p110-alpha/p85-alpha, sequence (P42336 whole entry, canonical isoform): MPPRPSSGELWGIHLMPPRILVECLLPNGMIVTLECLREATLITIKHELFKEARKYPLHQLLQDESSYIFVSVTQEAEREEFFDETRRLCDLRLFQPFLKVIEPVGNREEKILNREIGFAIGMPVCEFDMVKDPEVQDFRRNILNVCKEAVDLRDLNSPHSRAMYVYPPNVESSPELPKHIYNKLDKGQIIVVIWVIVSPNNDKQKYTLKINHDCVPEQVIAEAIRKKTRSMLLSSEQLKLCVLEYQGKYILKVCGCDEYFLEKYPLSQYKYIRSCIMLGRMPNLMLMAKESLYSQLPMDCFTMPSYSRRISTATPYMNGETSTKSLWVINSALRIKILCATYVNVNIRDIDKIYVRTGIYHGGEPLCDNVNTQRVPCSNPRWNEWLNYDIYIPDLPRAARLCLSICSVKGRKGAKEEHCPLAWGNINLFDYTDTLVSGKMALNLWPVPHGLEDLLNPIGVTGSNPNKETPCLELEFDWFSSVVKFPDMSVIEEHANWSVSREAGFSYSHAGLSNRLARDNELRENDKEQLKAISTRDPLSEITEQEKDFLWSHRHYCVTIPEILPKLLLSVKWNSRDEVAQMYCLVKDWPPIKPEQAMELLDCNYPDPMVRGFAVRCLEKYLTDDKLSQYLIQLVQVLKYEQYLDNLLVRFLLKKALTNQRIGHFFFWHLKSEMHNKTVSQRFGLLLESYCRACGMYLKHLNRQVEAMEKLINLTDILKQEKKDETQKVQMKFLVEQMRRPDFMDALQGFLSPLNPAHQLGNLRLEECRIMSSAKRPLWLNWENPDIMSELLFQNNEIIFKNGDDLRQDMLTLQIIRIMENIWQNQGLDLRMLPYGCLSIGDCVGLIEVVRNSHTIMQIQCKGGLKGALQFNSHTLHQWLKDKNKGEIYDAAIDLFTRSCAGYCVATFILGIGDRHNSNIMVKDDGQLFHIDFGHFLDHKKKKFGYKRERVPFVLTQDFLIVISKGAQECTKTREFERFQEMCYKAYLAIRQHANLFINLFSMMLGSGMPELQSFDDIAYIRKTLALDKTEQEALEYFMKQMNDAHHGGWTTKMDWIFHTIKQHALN
Summary of the method: (§1)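 PI3K isoform activity by fluorescence-based Adapta TR-FRET kinase assay. Values are the average of 3 experiments, each run in duplicate, given as mean ± SEM.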

[2] = target: PI3-kinase p110-delta/p85-alpha (Homo sapiens, UniProt O00329); experiment: Inhibition of recombinant human full length His-tagged PI3K p110delta/p85alpha expressed in baculovirus expression system coexpressing PIK3R1 by TR-FRET assay; summary of the method: as §1
PI3-kinase p110-delta/p85-alpha, sequence (P27986 whole entry): as the sequence (P27986 whole entry, canonical isoform) above
PI3-kinase p110-delta/p85-alpha, sequence (O00329 whole entry): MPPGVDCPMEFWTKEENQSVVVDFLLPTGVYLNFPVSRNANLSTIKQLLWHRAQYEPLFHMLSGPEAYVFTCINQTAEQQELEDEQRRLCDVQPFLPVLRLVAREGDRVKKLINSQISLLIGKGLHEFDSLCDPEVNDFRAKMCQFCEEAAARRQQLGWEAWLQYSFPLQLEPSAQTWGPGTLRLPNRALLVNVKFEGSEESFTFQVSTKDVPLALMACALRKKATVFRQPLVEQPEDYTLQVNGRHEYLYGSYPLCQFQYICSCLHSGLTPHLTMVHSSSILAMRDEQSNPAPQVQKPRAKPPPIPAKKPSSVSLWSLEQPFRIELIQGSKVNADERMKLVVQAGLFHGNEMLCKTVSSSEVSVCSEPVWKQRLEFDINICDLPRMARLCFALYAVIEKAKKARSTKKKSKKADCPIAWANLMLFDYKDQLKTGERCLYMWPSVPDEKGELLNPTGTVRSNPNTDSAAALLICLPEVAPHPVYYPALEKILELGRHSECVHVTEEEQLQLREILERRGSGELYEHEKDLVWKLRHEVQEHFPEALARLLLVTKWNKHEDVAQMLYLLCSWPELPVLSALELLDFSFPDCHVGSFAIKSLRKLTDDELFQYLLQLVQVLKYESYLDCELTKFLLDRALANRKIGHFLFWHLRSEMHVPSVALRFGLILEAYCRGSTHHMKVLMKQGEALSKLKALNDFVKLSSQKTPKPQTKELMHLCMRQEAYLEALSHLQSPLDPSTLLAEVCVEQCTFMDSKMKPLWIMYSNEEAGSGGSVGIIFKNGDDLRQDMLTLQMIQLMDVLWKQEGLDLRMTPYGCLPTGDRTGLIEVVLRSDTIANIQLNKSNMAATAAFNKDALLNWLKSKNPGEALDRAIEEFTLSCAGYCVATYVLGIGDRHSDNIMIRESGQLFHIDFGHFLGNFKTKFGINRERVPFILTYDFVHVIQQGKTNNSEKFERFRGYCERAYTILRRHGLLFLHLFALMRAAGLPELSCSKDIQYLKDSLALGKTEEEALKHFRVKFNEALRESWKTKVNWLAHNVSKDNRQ

[3] = target: T1, Dual specificity mitogen-activated protein kinase kinase 1 (Homo sapiens, UniProt Q02750); experiment: Inhibition of recombinant human GST-tagged MEK1 expressed in baculovirus infected Sf9 insect cells using inactive ERK2 as substrate preincubated for 30 mins followed by substrate addition measured after 2 hrs by kinase-glo reagent based bioluminescence assay
T1 sequence (Q02750 whole entry): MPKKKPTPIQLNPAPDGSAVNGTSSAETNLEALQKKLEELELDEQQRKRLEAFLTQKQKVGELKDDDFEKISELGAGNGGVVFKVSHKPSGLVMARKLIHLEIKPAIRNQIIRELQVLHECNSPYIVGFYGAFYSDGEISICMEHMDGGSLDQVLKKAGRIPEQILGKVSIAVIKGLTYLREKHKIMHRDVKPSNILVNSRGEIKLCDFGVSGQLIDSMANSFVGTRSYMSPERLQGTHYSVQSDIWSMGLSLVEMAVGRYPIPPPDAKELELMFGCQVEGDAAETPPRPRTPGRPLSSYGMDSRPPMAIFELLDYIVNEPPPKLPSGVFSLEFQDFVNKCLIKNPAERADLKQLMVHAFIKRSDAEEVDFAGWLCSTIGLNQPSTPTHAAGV

[4] = test system: A-375; experiment: Antiproliferative activity against human A375 spheroids at 20 uM after 72 hrs by calcein AM/ethidium homodimer 1 staining based fluorescence microscopy; type: functional, cell-based
Summary of the method: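 A375 melanoma spheroids exposed 72 h to compound at 20 µM; then stained with calcein AM (live, green) and ethidium homodimer-1 (dead, red). Read by fluorescence microscopy. Replicate experiments, representative images.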

[5] = target: T1, Dual specificity mitogen-activated protein kinase kinase 1; experiment: Inhibition of MEK1 in human A375 cell lysate assessed as reduction in ERK1/2 phosphorylation at Thr202/Tyr204 at 20 uM after 1 hr by Western blot analysis
Summary of the method: (§2)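 A375 cells (constitutive MEK1/PI3K pathway activation) incubated 1 h with compound at 20 µM against equimolar DMSO. Lysates immunoblotted: ERK1/2 phosphorylation for MEK1 activity, AKT Ser473 phosphorylation for PI3K activity.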

[6] = test system: A-375; experiment: Antitumor activity against human A375 cells xenografted in athymic Foxn1nu mouse assessed as tumor growth inhibition at 400 mg/kg, qd administered via oral gavage for 42 days measured twice per week by MRI imaging analysis; type: functional, organism-based
Summary of the method: (§3)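 Nude mice inoculated in the flank with 5 x 10^6 A375 cells in 100 µl. Dosing began once tumors exceeded 100 mm3, after randomization. Daily oral gavage at 400 mg/kg until sacrifice at 42 days; vehicle was 200 µl OraPlus. Tumor growth followed by MRI twice per week.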

[7] = organism: Homo sapiens; experiment: Inhibition of PI3K in human A375 cell lysate assessed as reduction in Akt phosphorylation at Ser473 residue at 20 uM after 1 hr by Western blot analysis; summary of the method: as §2
[8] = test system: A-375; experiment: Antitumor activity against human A375 cells xenografted in athymic Foxn1nu mouse assessed as tumor growth inhibition at 400 mg/kg, qd administered via oral gavage measured after 35 days by MRI imaging analysis; type: functional, organism-based; summary of the method: as §3

Row | SMILES | IC50 [1] [nM] | IC50 [2] [nM] | IC50 [3] [nM] | inhibition [5] | inhibition [7] | Activity [4] | TGI [6] | TGI [8]
1 | O=C(NOCCOCCOCCOCCN1CCN(c2nc(N3CCOCC3)nc(-n3c(C(F)F)nc4ccccc43)n2)CC1)c1ccc(F)c(F)c1Nc1ccc(I)cc1F | 191 | 942 | 398 | Active | Active | Active | Active | 
2 | O=C(NOCCOCCOCCOCCC(=O)N1CCN(c2nc(N3CCOCC3)nc(-n3c(C(F)F)nc4ccccc43)n2)CC1)c1ccc(F)c(F)c1Nc1ccc(I)cc1F | 69.2 | 41.7 | 182 | Active | Active | Active |  | Active
3 | FC(F)c1nc2ccccc2n1-c1nc(N2CCNCC2)nc(N2CCOCC2)n1 | 180 | 142 |  |  |  |  |  | 

These reach a lower IC50 [1]. Values come first.

Row | IC50 [1] [nM] | IC50 [2] [nM] | IC50 [3] [nM] | inhibition [5] | inhibition [7] | SMILES | Activity [4] | TGI [6] | TGI [8]
4 | 11.5 | 1.3 |  |  |  | NOCCOCCOCCOCCC(=O)N1CCN(c2nc(N3CCOCC3)nc(-n3c(C(F)F)nc4ccccc43)n2)CC1 |  |  | 
5 | 8.2 | 2.9 |  |  |  | CC(=O)N1CCN(c2nc(N3CCOCC3)nc(-n3c(C(F)F)nc4ccccc43)n2)CC1 |  |  | 
